Consider 28 molecules from ChEMBL document CHEMBL4330085, “Peptidomimetic plasmepsin inhibitors with potent anti-malarial activity and selectivity against cathepsin D” (Eur J Med Chem, 2019).

Assay [1] concerns the target Plasmepsin 4 (Plasmodium falciparum, UniProt Q17SB2). As to the kind of experiment: Inhibition of Plasmodium falciparum plasmepsin 4 using DABCYL-Glu-Arg-Nle-Phe-Leu-Ser-Phe-Pro-EDANS as substrate preincubated for 30 mins followed by substrate addition and measured every min for 8 to 15 mins by FRET assay.
Assay [2] concerns the target Cathepsin D (Homo sapiens, UniProt P07339). The experiment in a line: Inhibition of human cathepsin D using DABCYL-Glu-Arg-Nle-Phe-Leu-Ser-Phe-Pro-EDANS as substrate preincubated for 30 mins followed by substrate addition and measured every min for 8 to 15 mins by FRET assay.
For assay [3], the target named is Plasmepsin II (Plasmodium falciparum, UniProt P46925). As to the kind of experiment: Inhibition of Plasmodium falciparum plasmepsin 2 using DABCYL-Glu-Arg-Nle-Phe-Leu-Ser-Phe-Pro-EDANS as substrate preincubated for 30 mins followed by substrate addition and measured every min for 8 to 15 mins by FRET assay.
Plasmepsin II, sequence (P46925 whole entry): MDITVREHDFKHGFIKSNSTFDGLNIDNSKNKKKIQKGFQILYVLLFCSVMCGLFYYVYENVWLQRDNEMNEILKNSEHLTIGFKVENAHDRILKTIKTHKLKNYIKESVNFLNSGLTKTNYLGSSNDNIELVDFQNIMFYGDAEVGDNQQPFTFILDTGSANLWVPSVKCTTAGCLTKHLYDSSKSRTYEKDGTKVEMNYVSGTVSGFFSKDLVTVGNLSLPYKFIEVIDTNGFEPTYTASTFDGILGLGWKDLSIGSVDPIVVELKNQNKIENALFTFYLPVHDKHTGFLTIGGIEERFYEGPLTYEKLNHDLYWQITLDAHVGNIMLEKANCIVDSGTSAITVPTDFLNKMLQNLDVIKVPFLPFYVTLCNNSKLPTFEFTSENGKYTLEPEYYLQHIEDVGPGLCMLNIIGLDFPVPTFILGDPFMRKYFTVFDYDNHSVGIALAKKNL
Assay [4] addresses Plasmepsin I (Plasmodium falciparum, UniProt P39898). The experiment in a line: Inhibition of Plasmodium falciparum plasmepsin 1 using DABCYL-Glu-Arg-Nle-Phe-Leu-Ser-Phe-Pro-EDANS as substrate preincubated for 30 mins followed by substrate addition and measured every min for 8 to 15 mins by FRET assay.
The subject of assay [5] is Plasmodium falciparum. The experiment in a line: Antimalarial activity against blood stage form of Plasmodium falciparum 3D7 infected in erythrocytes after 96 hrs by SYBR Green I dye-based spectrophotometric analysis. In kind it is functional, organism-based. As to conditions: 3D7, 96 h. In outline:
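P. falciparum blood-stage growth was read by SYBR Green fluorescence after a 96 h incubation (2 erythrocytic cycles). EC50 values came from triplicate samples in 2 separate biological assays, with a reference inhibitor as positive control.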

For assay [6], the target named is Plasmepsin X (Plasmodium falciparum (isolate 3D7)) (UniProt Q8IAS0). As to the kind of experiment: Inhibition of Plasmodium falciparum plasmepsin 10-mediated SUB1 maturation and egress assessed as reduction in SERA5 P50 level at 10 nM by Western blot analysis. (In general: In western blotting, separated proteins are transferred to a membrane and probed.)
Plasmepsin X (Plasmodium falciparum (isolate 3D7)), sequence (Q8IAS0 whole entry): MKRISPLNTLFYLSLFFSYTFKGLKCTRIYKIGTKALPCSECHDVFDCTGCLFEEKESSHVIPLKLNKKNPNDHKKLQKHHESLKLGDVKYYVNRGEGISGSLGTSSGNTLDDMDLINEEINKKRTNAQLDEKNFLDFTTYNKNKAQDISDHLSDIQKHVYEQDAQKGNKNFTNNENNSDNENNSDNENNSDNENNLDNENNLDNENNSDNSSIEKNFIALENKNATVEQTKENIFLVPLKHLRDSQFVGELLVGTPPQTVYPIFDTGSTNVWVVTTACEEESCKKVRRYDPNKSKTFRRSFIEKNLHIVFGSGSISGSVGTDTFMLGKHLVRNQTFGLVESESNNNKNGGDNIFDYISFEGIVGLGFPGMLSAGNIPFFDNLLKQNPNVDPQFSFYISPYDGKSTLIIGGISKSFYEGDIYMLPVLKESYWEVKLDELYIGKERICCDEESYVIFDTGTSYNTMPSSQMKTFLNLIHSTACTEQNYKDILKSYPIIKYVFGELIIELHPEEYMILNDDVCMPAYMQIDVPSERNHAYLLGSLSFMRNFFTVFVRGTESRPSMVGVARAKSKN
The target is the same in assay [7]. As to the kind of experiment: Inhibition of Plasmodium falciparum plasmepsin 10-mediated SUB1 maturation and egress assessed as enrichment of SUB1 p54 form level at 10 nM after 8 hrs by Western blot analysis. A digest of the protocol:
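Synchronous cultures of immature intracellular parasites were exposed for ~8 h to compound at 10 nM. Controls were vehicle (DMSO, 1% v/v) and a cGMP-dependent protein kinase inhibitor at 2 μM. Parasite extracts were analysed by Western blot with anti-SUB1 antibody, scoring the p54 and p47 forms.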

Each structure is given as a SMILES string. Calls of active or inactive are those of the source. The calls are words filed in the database; no cut-off is given here.

Plasmepsin I, sequence (P39898 whole entry): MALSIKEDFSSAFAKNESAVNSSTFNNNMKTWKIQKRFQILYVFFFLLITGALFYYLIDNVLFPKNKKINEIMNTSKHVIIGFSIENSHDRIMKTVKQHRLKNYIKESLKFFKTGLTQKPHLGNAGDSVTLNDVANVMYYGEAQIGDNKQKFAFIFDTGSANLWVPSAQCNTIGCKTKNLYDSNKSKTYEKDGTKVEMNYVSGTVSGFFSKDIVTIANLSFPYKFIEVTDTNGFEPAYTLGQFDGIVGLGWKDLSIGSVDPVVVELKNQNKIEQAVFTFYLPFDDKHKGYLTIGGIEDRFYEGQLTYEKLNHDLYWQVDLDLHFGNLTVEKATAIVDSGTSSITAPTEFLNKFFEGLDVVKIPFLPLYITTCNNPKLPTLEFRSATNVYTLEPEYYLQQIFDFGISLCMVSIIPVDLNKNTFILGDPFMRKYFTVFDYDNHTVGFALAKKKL
Plasmepsin 4, sequence (Q17SB2 whole entry): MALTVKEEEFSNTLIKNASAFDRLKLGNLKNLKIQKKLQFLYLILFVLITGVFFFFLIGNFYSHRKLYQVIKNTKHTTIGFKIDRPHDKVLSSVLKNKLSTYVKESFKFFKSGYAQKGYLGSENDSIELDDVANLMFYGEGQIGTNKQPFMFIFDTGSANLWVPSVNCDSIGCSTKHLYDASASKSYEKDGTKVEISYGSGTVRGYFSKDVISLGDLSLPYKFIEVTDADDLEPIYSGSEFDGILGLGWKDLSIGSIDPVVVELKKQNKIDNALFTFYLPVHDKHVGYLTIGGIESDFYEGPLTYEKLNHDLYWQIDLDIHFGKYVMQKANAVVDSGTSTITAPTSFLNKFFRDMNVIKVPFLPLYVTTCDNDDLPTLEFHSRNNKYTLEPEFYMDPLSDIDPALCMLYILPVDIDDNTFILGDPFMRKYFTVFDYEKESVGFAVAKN
Cathepsin D, sequence (P07339 65-162 limits assumed): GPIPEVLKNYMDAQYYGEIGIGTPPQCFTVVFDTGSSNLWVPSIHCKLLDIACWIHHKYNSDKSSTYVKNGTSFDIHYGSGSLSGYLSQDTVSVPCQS
Cathepsin D, sequence (P07339 169-412 limits assumed): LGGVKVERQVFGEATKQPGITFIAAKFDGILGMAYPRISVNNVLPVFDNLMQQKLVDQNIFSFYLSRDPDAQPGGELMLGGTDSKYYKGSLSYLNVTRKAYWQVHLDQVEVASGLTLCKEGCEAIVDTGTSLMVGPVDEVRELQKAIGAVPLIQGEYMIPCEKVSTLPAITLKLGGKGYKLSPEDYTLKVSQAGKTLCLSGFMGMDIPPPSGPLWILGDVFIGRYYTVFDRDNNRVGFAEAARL

In general, IC50 refers to the concentration that gives 50% inhibition. For the molecule `COCCNC(=O)c1cc(C(=O)N[C@@H](Cc2ccccc2)[C@H](O)CNC(C)(C)c2cccc(OC)c2)cc(N2CCCCC2)c1`, the values for the 50% inhibitory concentration (IC50) in assay [1] and in assay [2] were 50 nM and 750 nM, respectively.

As to `COc1cccc(C(C)(C)NC[C@@H](O)[C@H](Cc2ccccc2)NC(=O)c2cc(C(=O)NCCN(C)C)cc(N3CCCCC3)c2)c1`, the 50% inhibitory concentration (IC50) turned out to be 360 nM in assay [1] and 4800 nM in assay [2].

For `COc1cccc(C(C)(C)NC[C@@H](O)[C@H](Cc2ccccc2)NC(=O)c2cc(C(=O)NCCO)cc(N3CCCCC3)c2)c1`, the figures for the IC50 in assay [1] and in assay [2] were 210 nM and 1420 nM, respectively.

As to `COc1cccc(C(C)(C)NC[C@@H](O)[C@H](Cc2ccccc2)NC(=O)c2cc(C(=O)N(CCO)CCO)cc(N3CCCCC3)c2)c1`, the half-maximal inhibitory concentration (IC50) in assay [1] stood at 68 nM; in assay [2], 270 nM.

In general, EC50 refers to the concentration at which the effect is half-maximal. Lower therefore signals higher potency in that assay. Consider `COc1cccc(C(C)(C)NC[C@@H](O)[C@H](Cc2ccccc2)NC(=O)c2cccc(C(=O)NCCC(F)(F)F)c2)c1`, for which the IC50 in assay [3] amounted to 10400 nM; in assay [4], 10300 nM; in assay [1] it was 150 nM; in assay [2] it was 4900 nM. Moreover, the EC50 in assay [5] was 6 nM.

Consider `COc1cccc(C(C)(C)NC[C@@H](O)[C@H](Cc2ccccc2)NC(=O)c2cc(C(=O)NCC(C)(C)O)cc(N3CCCCC3)c2)c1`, for which the results for the half-inhibitory concentration (IC50) in assay [1] and in assay [2] were 100 nM and 1660 nM, respectively.

On to `CCCN(CCC)C(=O)c1cc(C(=O)N[C@@H](Cc2ccccc2)[C@H](O)CNC(C)(C)c2cccc(OC)c2)cc(C(F)(F)F)c1`, for which the IC50 in assay [1] worked out at 15 nM; in assay [2], 67 nM.

For the molecule `COc1cccc(C(C)(C)NC[C@@H](O)[C@H](Cc2ccccc2)NC(=O)c2cc(C(=O)NCCC(F)(F)F)cc(N3CCCCC3)c2)c1`, the concentration for half-maximal inhibition (IC50) is 2200 nM in assay [3], 2500 nM in assay [4], 24 nM in assay [1] and 580 nM in assay [2]. Further, in assay [5], the midpoint of the response, the EC50, lay at 2 nM.

Take `COc1cccc(C(C)(C)NC[C@@H](O)[C@H](Cc2ccccc2)NC(=O)c2cc(C(=O)NCc3ccccc3)cc(N3CCCCC3)c2)c1`: the IC50 in assay [1] is 38 nM; in assay [2] it was 220 nM.

Regarding `COCCN(CCOC)C(=O)c1cc(C(=O)N[C@@H](Cc2ccccc2)[C@H](O)CNC(C)(C)c2cccc(OC)c2)cc(N2CCCCC2)c1`, the concentration for half-maximal inhibition (IC50) came out at 37 nM in assay [1] and 100 nM in assay [2].

In the case of `COc1cccc(C(C)(C)NC[C@@H](O)[C@H](Cc2ccccc2)NC(=O)c2cc(C(=O)N(CCC(F)(F)F)CCC(F)(F)F)cc(N3CCCCC3)c2)c1`, the IC50 was determined as 210 nM in assay [1] and 120 nM in assay [2].

Regarding `CCCN(CCC)C(=O)c1cc(F)cc(C(=O)N[C@@H](Cc2ccccc2)[C@H](O)CNC(C)(C)c2cccc(OC)c2)c1`, the IC50 in assay [3] amounted to 1100 nM; in assay [4], 1100 nM; in assay [1], 50 nM; in assay [2], 1000 nM. Moreover, the inhibition result in assay [6] and in assay [7] was “Active” throughout. Moreover, a half-maximal response in assay [5] (EC50) required 1.5 nM.

For `COc1cccc(C(C)(C)NC[C@@H](O)[C@H](Cc2ccccc2)NC(=O)c2cc(C(=O)NCC(C)(C)OC)cc(N3CCCCC3)c2)c1`, the IC50 in assay [3] was determined as 5400 nM; in assay [4], 7400 nM; in assay [1] it was 48 nM; in assay [2], 2100 nM. Further, the EC50 in assay [5] turned out to be 2 nM.

Regarding `COc1cccc(C(C)(C)NC[C@@H](O)[C@H](Cc2ccccc2)NC(=O)c2cccc(C(=O)NCC(C)(C)C)c2)c1`, the IC50 was determined as 7100 nM in assay [3], 5600 nM in assay [4], 76 nM in assay [1] and 3800 nM in assay [2]. In assay [5], the concentration giving a half-maximal response (EC50) was 2 nM.

With `CCCN(CCC)C(=O)c1cc(C(=O)N[C@@H](Cc2ccccc2)[C@H](O)CNC(C)(C)c2cccc(OC)c2)cc(C(=O)N(CCC)CCC)c1`, the 50% inhibitory concentration (IC50) stood at 270 nM in assay [3], 780 nM in assay [4], 18 nM in assay [1] and 700 nM in assay [2]. This molecule also had a half-maximal effective concentration (EC50) in assay [5] of 6 nM.

In the case of `COc1cccc(C(C)(C)NC[C@@H](O)[C@H](Cc2ccccc2)NC(=O)c2cc(C(=O)N(CC(C)C)CC(C)C)cc(N3CCCCC3)c2)c1`, the IC50 in assay [1] worked out at 500 nM; in assay [2], 1300 nM.

For the molecule `COc1cccc(C(C)(C)NC[C@@H](O)[C@H](Cc2ccccc2)NC(=O)c2cc(C(=O)NCCCO)cc(N3CCCCC3)c2)c1`, the results for the concentration for half-maximal inhibition (IC50) in assay [1] and in assay [2] were 93 nM and 2250 nM, respectively.

As to `CCCN(CCC)C(=O)c1cccc(C(=O)N[C@@H](Cc2ccccc2)[C@H](O)CNC(C)(C)c2cccc(OC)c2)c1`, the IC50 was 1700 nM in assay [3], 3100 nM in assay [4], 58 nM in assay [1] and 1150 nM in assay [2]. Also, the inhibition result in assay [6] and in assay [7] was “Active” each time. This molecule yielded an EC50 in assay [5] of 0.3 nM.

`COc1cccc(C(C)(C)NC[C@@H](O)[C@H](Cc2ccccc2)NC(=O)c2cc(C(=O)N(C)C)cc(N3CCCCC3)c2)c1`: the values for the IC50 in assay [1] and in assay [2] were 87 nM and 500 nM, respectively.

Turning to `CCCN(CCC)C(=O)c1cc(C)cc(C(=O)N[C@@H](Cc2ccccc2)[C@H](O)CNC(C)(C)c2cccc(OC)c2)c1`, the figures for the concentration for half-maximal inhibition (IC50) in assay [1] and in assay [2] were 23 nM and 210 nM, respectively.

In the case of `CCCN(CCC)C(=O)c1cc(Cl)cc(C(=O)N[C@@H](Cc2ccccc2)[C@H](O)CNC(C)(C)c2cccc(OC)c2)c1`, the 50% inhibitory concentration (IC50) in assay [1] is 8 nM; in assay [2], 96 nM.

As to `COc1cccc(C(C)(C)NC[C@@H](O)[C@H](Cc2ccccc2)NC(=O)c2cc(C(=O)NC(C)(C)CO)cc(N3CCCCC3)c2)c1`, the IC50 in assay [1] stood at 120 nM; in assay [2] it was 1460 nM.

`COc1cccc(C(C)(C)NC[C@@H](O)[C@H](Cc2ccccc2)NC(=O)c2cc(C(=O)NCC3CC3)cc(N3CCCCC3)c2)c1`: the 50% inhibitory concentration (IC50) in assay [3] was found to be 500 nM; in assay [4] it was 1800 nM; in assay [1], 30 nM; in assay [2], 760 nM. In addition, the concentration for a half-maximal effect (EC50) in assay [5] was 1.8 nM.

As to `COc1cccc(C(C)(C)NC[C@@H](O)[C@H](Cc2ccccc2)NC(=O)c2cc(C(=O)NCC(C)(C)C)cc(N3CCCCC3)c2)c1`, the IC50 in assay [3] turned out to be 850 nM; in assay [4], 2000 nM; in assay [1], 27 nM; in assay [2] it was 400 nM. This molecule also came in with an EC50 in assay [5] of 6 nM.

With `CCN(CC)C(=O)c1cc(C(=O)N[C@@H](Cc2ccccc2)[C@H](O)CNC(C)(C)c2cccc(OC)c2)cc(N2CCCCC2)c1`, the half-inhibitory concentration (IC50) in assay [3] came out at 160 nM; in assay [4], 800 nM; in assay [1], 14 nM; in assay [2] it was 250 nM. Besides, in assay [7], the inhibition result is “Active”. The molecule further returned a concentration giving a half-maximal response (EC50) in assay [5] of 1.5 nM.

`CCCN(CCC)C(=O)c1cc(C#N)cc(C(=O)N[C@@H](Cc2ccccc2)[C@H](O)CNC(C)(C)c2cccc(OC)c2)c1`: the half-maximal inhibitory concentration (IC50) was 59 nM in assay [1] and 560 nM in assay [2].

With `COc1cccc(C(C)(C)NC[C@@H](O)[C@H](Cc2ccccc2)NC(=O)c2cc(C(=O)NCC3CCCCC3)cc(N3CCCCC3)c2)c1`, the IC50 in assay [1] was 90 nM; in assay [2] it was 150 nM.

As to `COc1cccc(C(C)(C)NC[C@@H](O)[C@H](Cc2ccccc2)NC(=O)c2cc(C(=O)NCCOC(C)(C)C)cc(N3CCCCC3)c2)c1`, the half-inhibitory concentration (IC50) in assay [1] worked out at 31 nM; in assay [2], 150 nM.
